Source: ChEMBL document CHEMBL4400512, “Searching for new agents active against Candida albicans biofilm: A series of indole derivatives, design, synthesis and biological evaluation” (Eur J Med Chem, 2019)
Converted amounts (≈) assume the structure as drawn.

What was measured:
[1] = tested on: Candida albicans; test: Antifungal activity against planktonic form of Candida albicans PMC 1042 by broth microdilution method; type: organism-based; settings: in vitro
Summary of the method: (§1)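 Broth microdilution per CLSI M27-A3 and M27-S4. Strains were grown on Sabouraud dextrose agar at 35°C for 24 h. Final inoculum 1×10^3–5×10^3 cells/mL. Compounds were dissolved in DMSO (final <1%); 1% DMSO served as control. Final range 256–0.25 µg/mL. MIC50 is the lowest concentration giving ≥50% growth inhibition. Three independent experiments in duplicate, median; fluconazole as reference.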

[2] = Toxicity in Galleria mellonella larvae assessed as larval survival at 500 ug/ml after 24 hrs relative to control
Summary of the method: (§2)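 Ten healthy larvae per group, stored at 15°C in the dark. Each got a 20 µL injection into the haemocoel via the last left proleg, with compound freshly made in sterile water containing <1% v/v DMSO. Larvae were incubated at 30°C and survival scored every 24 h; death was no movement on stimulation plus cuticle discolouration. Controls were untreated, pierced-only and vehicle. Mean % survival of two independent experiments.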

[3] = Toxicity in Galleria mellonella larvae assessed as larval survival at 500 ug/ml after 48 hrs relative to control; summary of the method: as §2
[4] = tested on: Candida albicans; test: Antibiofilm activity against Candida albicans PMC 1042 assessed as inhibition of biofilm formation by XTT reduction assay; type: functional
Summary of the method: (§3)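 Biofilm method of Pierce et al. Biofilms were treated either during formation or once mature (24 h preformed). Metabolic activity of the cells within the biofilm was read by XTT reduction. BMIC50 is the lowest concentration giving a 50% drop in metabolic activity versus the untreated growth control. At least two experiments on separate dates, triplicate, reported as median.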

[5] = Toxicity in Galleria mellonella larvae assessed as larval survival at 10 ug/ml after 48 hrs relative to control; summary of the method: as §2
[6] = Toxicity in Galleria mellonella larvae assessed as larval survival at 50 ug/ml after 24 hrs relative to control; summary of the method: as §2
[7] = Toxicity in Galleria mellonella larvae assessed as larval survival at 5 ug/ml after 48 hrs relative to control; summary of the method: as §2
[8] = Toxicity in Galleria mellonella larvae assessed as larval survival at 5 ug/ml after 24 hrs relative to control; summary of the method: as §2
[9] = Toxicity in Galleria mellonella larvae assessed as larval survival at 50 ug/ml after 72 hrs relative to control; summary of the method: as §2
[10] = Toxicity in Galleria mellonella larvae assessed as larval survival at 10 ug/ml after 72 hrs relative to control; summary of the method: as §2
[11] = Toxicity in Galleria mellonella larvae assessed as larval survival at 100 ug/ml after 24 hrs relative to control; summary of the method: as §2
[12] = tested on: Candida albicans; test: Antifungal activity against planktonic form of Candida albicans PMC 1082 by broth microdilution method; type: organism-based; settings: in vitro; summary of the method: as §1
[13] = tested on: Candida albicans; test: Antibiofilm activity against Candida albicans ATCC 10231 assessed as inhibition of mature biofilm formation by XTT reduction assay; type: functional
Summary of the method: (§4)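 Biofilm assay after Pierce et al., with compound applied either during biofilm formation or to 24 h pre-formed (mature) biofilm. Read-out is metabolic activity of cells in the biofilm by XTT reduction. BMIC50 is the lowest concentration giving a 50% drop relative to untreated growth control. Tested in triplicate, at least two experiments on separate dates; median reported.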

[14] = tested on: Candida albicans; test: Antibiofilm activity against Candida albicans ATCC 10261 assessed as inhibition of mature biofilm formation by XTT reduction assay; type: functional; summary of the method: as §3
[15] = Toxicity in Galleria mellonella larvae assessed as larval survival at 100 ug/ml after 48 hrs relative to control; summary of the method: as §2
[16] = Toxicity in Galleria mellonella larvae assessed as larval survival at 100 ug/ml after 72 hrs relative to control; summary of the method: as §2
[17] = Toxicity in Galleria mellonella larvae assessed as larval survival at 5 ug/ml after 72 hrs relative to control; summary of the method: as §2
[18] = Toxicity in Galleria mellonella larvae assessed as larval survival at 50 ug/ml after 48 hrs relative to control; summary of the method: as §2
[19] = tested on: Candida albicans; test: Antifungal activity against planktonic form of Candida albicans ATCC 10231 by broth microdilution method; type: organism-based; settings: in vitro
Summary of the method: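 CLSI M27-A3 broth microdilution. Cells grown on Sabouraud dextrose agar at 35°C for 24 h; final inoculum 1×10^3–5×10^3 cells/mL. Compounds from DMSO stocks, final DMSO below 1%, final range 256–0.25 µg/mL. Controls were DMSO 1% and fluconazole reference. MIC50 is the lowest concentration giving ≥50% growth inhibition. Three independent experiments in duplicate; median reported.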

[20] = tested on: Candida albicans; test: Antibiofilm activity against Candida albicans PMC 1042 assessed as inhibition of mature biofilm formation by XTT reduction assay; type: functional; summary of the method: as §3
[21] = tested on: Candida albicans; test: Antibiofilm activity against Candida albicans PMC 1082 assessed as inhibition of biofilm formation by XTT reduction assay; type: functional; summary of the method: as §3
[22] = tested on: Candida albicans; test: Antifungal activity against planktonic form of Candida albicans ATCC 10261 by broth microdilution method; type: organism-based; settings: in vitro; summary of the method: as §1
[23] = Toxicity in Galleria mellonella larvae assessed as larval survival at 10 ug/ml after 24 hrs relative to control; summary of the method: as §2
[24] = tested on: Candida albicans; test: Antibiofilm activity against Candida albicans PMC 1082 assessed as inhibition of mature biofilm formation by XTT reduction assay; type: functional; summary of the method: as §3
[25] = tested on: Candida albicans; test: Antibiofilm activity against Candida albicans ATCC 10261 assessed as inhibition of biofilm formation by XTT reduction assay; type: functional; summary of the method: as §3
[26] = Toxicity in Galleria mellonella larvae assessed as larval survival at 500 ug/ml after 72 hrs relative to control; summary of the method: as §2
[27] = tested on: Candida albicans; test: Antibiofilm activity against Candida albicans ATCC 10231 assessed as inhibition of biofilm formation by XTT reduction assay; type: functional; summary of the method: as §4

| Structure (SMILES) | MIC50 [1] [mg/L] | survival at 24 h [2] [%] | survival at 48 h [3] [%] | MBIC50 [4] [µg/mL] | survival at 48 h [5] [%] | survival at 24 h [6] [%] | survival at 48 h [7] [%] | survival at 24 h [8] [%] | survival at 72 h [9] [%] | survival at 72 h [10] [%] | MIC50 [12] [mg/L] | MBIC50 [13] [µg/mL] | MBIC50 [14] [µg/mL] | MIC50 [19] [mg/L] | MBIC50 [20] [µg/mL] | MBIC50 [21] [µg/mL] | MIC50 [22] [mg/L] | MBIC50 [24] [µg/mL] | MBIC50 [25] [µg/mL] | MBIC50 [27] [µg/mL] | further results |
| --- | --- | --- | --- | --- | --- | --- | --- | --- | --- | --- | --- | --- | --- | --- | --- | --- | --- | --- | --- | --- | --- |
| O=[N+]([O-])c1ccc(N2CCN(Cc3c[nH]c4ccccc34)CC2)cc1 | > 256 | 100 | 100 | 32 | 100 | 100 | 100 | 100 | 100 | 100 | > 256 | 4 | 8 | > 128 | 2 | 32 | > 256 | 2 | 32 | >128 | survival at 24 h [11]: 100%; survival at 48 h [15]: 100%; survival at 72 h [16]: 100%; survival at 72 h [17]: 100%; survival at 48 h [18]: 100%; survival at 24 h [23]: 100%; survival at 72 h [26]: 100% |
| c1ccc2c(CCNCc3ccc(CNCCc4c[nH]c5ccccc45)cc3)c[nH]c2c1 | > 256 | 100 | 100 | 8 | 100 | 100 | 100 | 100 | 90 | 100 | > 256 | 8 | 4 | > 128 | 2 | 8 | 256 (≈ 606 µM) | 4 | 4 | 16 | survival at 24 h [11]: 100%; survival at 48 h [15]: 100%; survival at 72 h [16]: 100%; survival at 72 h [17]: 100%; survival at 48 h [18]: 90%; survival at 24 h [23]: 100%; survival at 72 h [26]: 100% |
| c1ccc2cc(CNCCc3c[nH]c4ccccc34)ccc2c1 | 128 (≈ 426 µM) | 100 | 100 | 8 | 100 | 90 | 100 | 100 | 90 | 100 | 32 (≈ 107 µM) | 2 | 8 | 16 (≈ 53.3 µM) | 2 | 8 | 32 (≈ 107 µM) | 2 | 8 | 8 | survival at 24 h [11]: 100%; survival at 48 h [15]: 100%; survival at 72 h [16]: 100%; survival at 72 h [17]: 100%; survival at 48 h [18]: 90%; survival at 24 h [23]: 100%; survival at 72 h [26]: 100% |
| OC(Cn1cncn1)(Cn1cncn1)c1ccc(F)cc1F [FLUCONAZOLE] | 8 (≈ 26.1 µM) | – | – | >64 | – | – | – | – | – | – | 0.125 (≈ 0.408 µM) | >128 | >64 | 0.5 (≈ 1.63 µM) | >64 | >64 | 2 (≈ 6.53 µM) | >64 | >64 | 128 | – |
